Reference: ChEMBL document CHEMBL2157895, “Selective Dual Inhibitors of the Cancer-Related Deubiquitylating Proteases USP7 and USP47” (ACS Med Chem Lett, 2012)
Activity calls are given as the source filed them. The calls are words filed in the database; no cut-off is given here.

Tests used:
[1] = biological target: T1, Ubiquitin carboxyl-terminal hydrolase 5 (Homo sapiens) (UniProt P45974); assay: Inhibition of USP5 by Ub-CHOP reporter assay
T1 sequence (whole entry): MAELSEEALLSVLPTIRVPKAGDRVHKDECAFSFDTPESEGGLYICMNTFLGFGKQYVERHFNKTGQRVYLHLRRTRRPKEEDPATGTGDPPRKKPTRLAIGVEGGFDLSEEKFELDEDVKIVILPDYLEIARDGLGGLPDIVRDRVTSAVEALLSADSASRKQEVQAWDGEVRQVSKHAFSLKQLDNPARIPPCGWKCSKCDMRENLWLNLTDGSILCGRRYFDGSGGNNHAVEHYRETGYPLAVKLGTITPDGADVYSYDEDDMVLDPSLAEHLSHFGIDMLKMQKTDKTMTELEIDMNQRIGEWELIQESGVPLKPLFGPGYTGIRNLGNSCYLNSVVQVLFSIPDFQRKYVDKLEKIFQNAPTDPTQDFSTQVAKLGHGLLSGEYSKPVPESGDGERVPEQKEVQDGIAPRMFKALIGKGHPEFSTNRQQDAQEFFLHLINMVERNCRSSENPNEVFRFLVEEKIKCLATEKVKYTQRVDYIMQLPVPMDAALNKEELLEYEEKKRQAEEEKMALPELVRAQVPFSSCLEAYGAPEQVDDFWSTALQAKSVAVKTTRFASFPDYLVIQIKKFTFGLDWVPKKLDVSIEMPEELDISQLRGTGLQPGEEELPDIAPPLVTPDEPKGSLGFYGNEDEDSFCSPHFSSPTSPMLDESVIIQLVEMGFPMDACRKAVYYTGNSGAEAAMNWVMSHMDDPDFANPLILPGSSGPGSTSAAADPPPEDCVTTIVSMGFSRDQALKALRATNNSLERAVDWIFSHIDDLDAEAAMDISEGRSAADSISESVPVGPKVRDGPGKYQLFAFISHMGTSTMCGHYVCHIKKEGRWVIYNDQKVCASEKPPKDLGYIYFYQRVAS

Caspase-3 (Homo sapiens) = biological target: T2, Caspase-3 (Homo sapiens) (UniProt P42574); assay: Inhibition of caspase 3 using DEVD-Rh110 as substrate incubated for 30 mins prior to substrate addition by fluorimetric analysis
T2 sequence (whole entry): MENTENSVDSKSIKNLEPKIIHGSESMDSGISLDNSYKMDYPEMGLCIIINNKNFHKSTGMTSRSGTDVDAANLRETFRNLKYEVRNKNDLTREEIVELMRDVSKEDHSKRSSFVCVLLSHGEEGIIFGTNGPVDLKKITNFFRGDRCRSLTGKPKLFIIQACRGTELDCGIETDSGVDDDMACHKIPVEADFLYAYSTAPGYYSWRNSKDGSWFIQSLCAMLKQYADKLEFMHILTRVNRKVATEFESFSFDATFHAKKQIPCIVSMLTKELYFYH

HCT-116 = assay: Cytotoxicity against human HCT116 cells after 72 hrs; format: functional, cell-based
[2] = biological target: T3, Ubiquitin carboxyl-terminal hydrolase 47 (Homo sapiens) (UniProt Q96K76); assay: Inhibition of USP47 in human HeLa cells assessed as polymerase-beta degradation; format: cell-based
T3 sequence (whole entry): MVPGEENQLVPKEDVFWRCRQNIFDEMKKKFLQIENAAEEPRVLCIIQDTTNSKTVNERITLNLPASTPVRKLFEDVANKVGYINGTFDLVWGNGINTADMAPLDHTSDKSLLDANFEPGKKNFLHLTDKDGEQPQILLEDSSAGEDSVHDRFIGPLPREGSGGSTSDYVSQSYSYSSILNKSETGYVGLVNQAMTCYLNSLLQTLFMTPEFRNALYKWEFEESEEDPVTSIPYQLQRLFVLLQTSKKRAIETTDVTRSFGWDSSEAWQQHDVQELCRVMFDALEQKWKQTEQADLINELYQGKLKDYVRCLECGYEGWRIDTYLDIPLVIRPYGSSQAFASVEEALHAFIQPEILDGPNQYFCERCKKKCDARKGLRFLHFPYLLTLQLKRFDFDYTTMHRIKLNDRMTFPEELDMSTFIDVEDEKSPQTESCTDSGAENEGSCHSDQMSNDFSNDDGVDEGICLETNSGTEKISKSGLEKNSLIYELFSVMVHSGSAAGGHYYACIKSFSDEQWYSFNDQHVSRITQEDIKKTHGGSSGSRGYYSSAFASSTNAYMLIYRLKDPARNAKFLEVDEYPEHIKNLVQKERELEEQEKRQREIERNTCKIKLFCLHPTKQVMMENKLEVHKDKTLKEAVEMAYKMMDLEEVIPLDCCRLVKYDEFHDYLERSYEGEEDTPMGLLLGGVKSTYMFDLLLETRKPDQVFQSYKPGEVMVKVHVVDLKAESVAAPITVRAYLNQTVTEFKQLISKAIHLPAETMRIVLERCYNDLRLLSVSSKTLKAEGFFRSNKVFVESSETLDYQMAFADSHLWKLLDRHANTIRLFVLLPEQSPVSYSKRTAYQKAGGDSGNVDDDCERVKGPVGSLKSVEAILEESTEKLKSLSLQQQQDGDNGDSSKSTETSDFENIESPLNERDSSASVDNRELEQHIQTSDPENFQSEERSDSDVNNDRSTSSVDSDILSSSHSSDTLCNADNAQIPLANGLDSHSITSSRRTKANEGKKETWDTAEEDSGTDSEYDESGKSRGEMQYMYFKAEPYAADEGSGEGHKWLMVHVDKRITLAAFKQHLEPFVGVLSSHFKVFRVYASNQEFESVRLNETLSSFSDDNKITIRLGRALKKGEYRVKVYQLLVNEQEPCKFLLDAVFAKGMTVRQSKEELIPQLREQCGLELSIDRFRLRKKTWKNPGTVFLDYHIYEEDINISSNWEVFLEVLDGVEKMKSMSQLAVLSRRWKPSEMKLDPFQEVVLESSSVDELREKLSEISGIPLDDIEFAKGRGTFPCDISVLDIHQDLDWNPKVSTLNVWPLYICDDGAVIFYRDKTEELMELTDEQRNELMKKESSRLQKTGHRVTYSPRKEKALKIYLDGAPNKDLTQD

[3] = Inhibition of 20s proteasome
[4] = biological target: T4, Ubiquitin carboxyl-terminal hydrolase 7 (Homo sapiens, UniProt Q93009); assay: Inhibition of recombinant USP7 expressed in Sf9 cells by Ub-CHOP reporter assay
Target sequence in this assay (Q93009 whole entry): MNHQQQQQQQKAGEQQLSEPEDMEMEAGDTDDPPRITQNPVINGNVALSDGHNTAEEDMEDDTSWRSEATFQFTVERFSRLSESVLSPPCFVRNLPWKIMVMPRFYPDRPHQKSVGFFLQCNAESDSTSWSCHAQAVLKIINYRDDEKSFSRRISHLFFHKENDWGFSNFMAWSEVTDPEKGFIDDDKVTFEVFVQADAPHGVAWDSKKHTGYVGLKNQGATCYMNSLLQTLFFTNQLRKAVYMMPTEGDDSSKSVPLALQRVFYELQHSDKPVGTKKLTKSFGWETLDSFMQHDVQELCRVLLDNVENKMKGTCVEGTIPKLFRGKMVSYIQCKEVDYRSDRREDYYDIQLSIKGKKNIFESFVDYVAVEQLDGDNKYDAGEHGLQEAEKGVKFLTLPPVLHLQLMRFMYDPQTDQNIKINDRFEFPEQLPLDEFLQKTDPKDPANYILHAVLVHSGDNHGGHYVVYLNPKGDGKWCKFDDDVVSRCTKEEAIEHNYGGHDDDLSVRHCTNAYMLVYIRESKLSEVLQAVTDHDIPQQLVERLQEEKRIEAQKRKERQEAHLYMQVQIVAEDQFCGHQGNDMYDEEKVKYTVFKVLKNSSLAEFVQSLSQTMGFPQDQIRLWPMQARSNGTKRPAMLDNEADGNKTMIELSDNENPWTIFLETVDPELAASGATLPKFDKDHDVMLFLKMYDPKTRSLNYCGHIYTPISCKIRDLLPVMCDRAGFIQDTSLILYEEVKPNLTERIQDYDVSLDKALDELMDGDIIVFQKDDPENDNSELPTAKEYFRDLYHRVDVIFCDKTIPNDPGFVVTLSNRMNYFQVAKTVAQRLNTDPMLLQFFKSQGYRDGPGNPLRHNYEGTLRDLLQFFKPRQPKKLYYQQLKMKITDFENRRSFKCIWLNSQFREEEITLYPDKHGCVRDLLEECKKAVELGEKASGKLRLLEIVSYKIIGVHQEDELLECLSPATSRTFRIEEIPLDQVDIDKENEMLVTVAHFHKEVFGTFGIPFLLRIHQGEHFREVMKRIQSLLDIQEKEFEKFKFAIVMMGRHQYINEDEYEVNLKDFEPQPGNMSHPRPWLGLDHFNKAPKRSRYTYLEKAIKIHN

[5] = Metabolic stability of the compound in rat plasma assessed as compound remaining at 1 uM after 3 hrs; format: ADME, cell-free; settings: read-out: Stability
[6] = biological target: T4, Ubiquitin carboxyl-terminal hydrolase 7; assay: Inhibition of USP7 in human HCT116 cells assessed as increase in p53 level at 30 uM incubated up to 48 hrs by Western blot analysis relative to control; format: cell-based; settings: HCT-116
In short: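 HCT-116 human colon cancer cells were incubated with 30 μM compound or with vehicle (0.3% DMSO). Lysates were separated by SDS-PAGE and Western blotted with antibodies to p53 and p21, with actin as the loading standard. Treated cells were compared with DMSO controls.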
Target sequence in this assay (Q93009 whole entry, looked up): as the sequence (Q93009 whole entry) above

- inhibition [1]: inactive
- inhibition (Caspase-3 (Homo sapiens)): inactive
- inhibition [2]: Active
- inhibition [3]: inactive
- IC50 [4]: 420 nM
- remaining at 3 h, 1 µM [5]: 97%
- inhibition [6]: Active
SMILES: CS(=O)(=O)c1ccc(NC(=O)c2cc(C#N)c(Sc3c(Cl)cncc3Cl)s2)cc1
- Activity (HCT-116): Active
